# Compound activity as filed in PubChem BioAssay.
# Only some compounds are listed: those with a hit (about 2.3% of all), similar ones and a draw of the others.
# TRPC6 inhibitor – blocks the mouse TRPC6 cation channel. Q61143. HEK293-TRPC6, membrane potential dye, ACh-evoked depolarization; hits give low values. B-score at 10 µM. 1.1% of 310,000 active. AID 2553;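 active means B-score under library mean minus 3 SD, initial fluorescence not abnormally high, positive integrated signal ratio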;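 further: B-score derived from integrated fluorescence ratio over the kinetic read; more negative B-score means stronger inhibition of depolarization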
# TRPC4 act – opens the mouse TRPC4 cation channel. Q9QUQ5. HEK293 TRPC4beta/mu-opioid, Fluo4 calcium fluorescence; hits give high values. B-score at 10 µM. 0.49% of 310,000 active. AID 2237;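 active means B-score above 5 SD of library B-scores, and initial fluorescence ratio not above library mean plus 5 SD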;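 further: positive B-score marks a calcium rise read as TRPC4 activation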
# Target sequence (Q9QUQ5 whole entry, looked up): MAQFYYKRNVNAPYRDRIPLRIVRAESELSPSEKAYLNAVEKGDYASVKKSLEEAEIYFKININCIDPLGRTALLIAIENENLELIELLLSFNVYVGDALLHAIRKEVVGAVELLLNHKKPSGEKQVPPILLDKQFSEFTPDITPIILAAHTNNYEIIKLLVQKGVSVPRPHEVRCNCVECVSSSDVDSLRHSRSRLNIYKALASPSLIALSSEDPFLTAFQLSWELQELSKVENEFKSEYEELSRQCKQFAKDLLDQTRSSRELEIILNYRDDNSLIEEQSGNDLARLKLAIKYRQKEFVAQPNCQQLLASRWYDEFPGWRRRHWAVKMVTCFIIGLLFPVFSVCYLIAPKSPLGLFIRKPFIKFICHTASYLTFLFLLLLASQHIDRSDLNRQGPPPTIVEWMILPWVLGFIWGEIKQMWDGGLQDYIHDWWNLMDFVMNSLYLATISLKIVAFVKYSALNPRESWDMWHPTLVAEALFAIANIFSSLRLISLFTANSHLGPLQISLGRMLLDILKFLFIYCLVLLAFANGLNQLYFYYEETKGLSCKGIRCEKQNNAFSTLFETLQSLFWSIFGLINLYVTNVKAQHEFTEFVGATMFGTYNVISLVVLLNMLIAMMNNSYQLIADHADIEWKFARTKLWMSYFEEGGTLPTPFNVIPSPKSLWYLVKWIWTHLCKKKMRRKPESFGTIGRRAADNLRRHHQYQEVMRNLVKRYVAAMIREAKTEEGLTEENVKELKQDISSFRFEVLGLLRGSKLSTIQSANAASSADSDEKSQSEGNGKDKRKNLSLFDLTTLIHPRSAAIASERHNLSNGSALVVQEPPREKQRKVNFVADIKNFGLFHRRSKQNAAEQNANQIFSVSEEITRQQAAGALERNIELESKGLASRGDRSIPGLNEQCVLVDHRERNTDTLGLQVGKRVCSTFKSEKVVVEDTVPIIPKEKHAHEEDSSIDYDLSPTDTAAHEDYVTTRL
#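 Assay system: HEK293 stable line with TRPC4beta plus mu-opioid receptor. Times: dye 45 min RT, read 110 s. Measured by: kinetic Fluo4 calcium fluorescence. Measure: B score of integrated ratio. Controls: assay buffer as low control, maximal DAMGO as high control.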
# TRPC4 inh – TRPC4 (mouse) channel inhibition. Q9QUQ5. HEK293 TRPC4beta/mu-opioid, DAMGO-evoked Fluo4 calcium flux; hits give low values. B-score at 10 µM. 0.39% of 300,000 active;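 active means B-score over 3 SD under the library average, no early fluorescence shift, positive overall ratio signal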
#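 Test system – stable TRPC4beta/mu-opioid receptor HEK293 cells · Probe or stimulus – DAMGO, a submaximal dose followed by a maximal one · Dosing – one concentration per compound · Signal – Fluo4 calcium fluorescence by kinetic imaging, 5 s 1 Hz baseline · Evaluation – per-well B score of integrated baseline-normalized Fluo4 ratio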
# TRPC4 PAM – allosterically enhances the mouse TRPC4 cation channel. Q9QUQ5. HEK293 TRPC4beta/mu-opioid, DAMGO EC20, Fluo-4 Ca2+ flux; hits give high values. B-score at 10 µM. 0.42% of 310,000 active;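 active means B-score of calcium response area above 5 SD of library B-scores, with initial fluorescence ratio within 5 SD of library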;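 further: B-score of integrated fluorescence ratio over time as area under calcium response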
# TRPC6 act – activators of mouse TRPC6 channel; Q61143; HEK293-TRPC6 membrane potential dye fluorescence; hits give high values; B-score at 10 µM; 0.13% of 310,000 active; AID 2550;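 active means B-score of the integrated fluorescence ratio above library mean plus 3 SD, and starting fluorescence ratio within library mean plus 5 SD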;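 further: higher score means more depolarization so channel activation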
# FID counter – counter-screen for HCV NS3 helicase inhibitors: DNA intercalator displacement | DNA fluorescent intercalator displacement, fluorescence | inhibition, % at 7.9 µM | 0.17% of 290,000 active; in the data active means inhibition above about 37%;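 further: 0% = vehicle and 100% = reference compound; higher means more ethidium bromide displaced from hairpin DNA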
# TRPC4 sel inh 2 – second check of whether TRPC6 inhibitors also affect mouse TRPC4; shares compounds with TRPC6 inhibitor; HEK293 TRPC4/MOR, membrane potential dye fluorescence; channel activated by saturating DAMGO dose; inhibition, % at 10 µM; 42% of 920 active;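 active means compounds whose fluorescence signal differed from control wells by over 3 SD, either direction, in both duplicate plates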
# TRPC4 spec – tests whether TRPC6 inhibitors also affect mouse TRPC4. shares compounds with TRPC6 inhibitor. HEK293 TRPC4/mu-opioid, membrane potential fluorescence. activity change, negative = inhibition, % at 10 µM. 61% of 920 active;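 active means rise or fall in signal beyond 3 SD of buffer-only wells in both replicate plates, either sign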;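 further: integrated kinetic ratio of fluorescence range over baseline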
# HEK293 MPD ctr 2-1 – second check of TRPC6 inhibitor effects in parental HEK293 cells; shares compounds with TRPC6 inhibitor; parental HEK293 membrane potential dye fluorescence; maximal acetylcholine challenge after compound addition; signal change vs control, % at 10 µM; AID 2779; 31% of 920 active;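 active means membrane potential signal moving either way by over 3 SD of the maximum-effect control, in both duplicate plates, meaning non-specific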
# HEK293 MPD ctr-1 – counter-screen for TRPC6 inhibitors: effect in parental HEK293 cells | shares compounds with TRPC6 inhibitor | parental HEK293 membrane potential dye fluorescence | membrane potential signal change, % at 10 µM | 60% of 920 active | AID 2780;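 active means membrane potential signal shifting up or down by more than 3 SD of buffer-only wells, on both duplicate plates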
# HEK293 MPD ctr-2 – counter-screen for TRPC6 modulators: effect in parental HEK293 cells; shares compounds with TRPC6 inhibitor; membrane potential dye fluorescence; membrane potential signal change, % at 10 µM; 51% of 2,400 active; AID 488924;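 active means membrane potential signal moves up or down beyond 5 SD from buffer-only wells, on both duplicate plates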
# HEK293 MPD ctr 2-2 – second check of TRPC6 modulator effects in parental HEK293 cells | AID 488926 | shares compounds with TRPC6 inhibitor | inhibition, % at 10 µM | membrane potential dye fluorescence; after compound, maximal acetylcholine stimulation | 14% of 2,400 active;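 active means membrane potential signal drops by more than 5 SD from the mean control signal, in both duplicate plates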;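 further: plate controls were acetylcholine ECmax control wells for no effect and buffer only wells for full effect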
# TRPC4/MOR mod – mouse TRPC4 off-target activity of TRPC6 modulators; 69% of 2,400 active; HEK293 TRPC4/mu-opioid, membrane potential fluorescence; percent change from control (negative = decrease, positive = increase), % at 10 µM; shares compounds with TRPC6 inhibitor; AID 488927;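 active means membrane potential signal moved up or down beyond 5 SD of buffer control wells, in both duplicate plates, actives on both sides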;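 further: plate controls were assay buffer wells for no effect and DAMGO maximal-effect wells for full effect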
# TRPC4 ctr inh 2 – second selectivity test of TRPC6 modulators against mouse TRPC4; shares compounds with TRPC6 inhibitor; HEK293 TRPC4/mu-opioid, membrane potential dye fluorescence; stimulated with maximal-effect DAMGO; inhibition, % at 10 µM; 55% of 2,400 active;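 active means drop in membrane potential signal beyond 5 SD of the control wells in both duplicate plates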;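 further: TRPC4 counter screen for TRPC6 hits run under conditions tuned for TRPC6 not TRPC4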
# TRPC6 inh conf – mouse TRPC6 inhibitor confirmation; 43% of 3,300 active; HEK293-TRPC6, membrane potential dye, ACh-evoked depolarization; shares compounds with TRPC6 inhibitor; AID 488960; inhibition, % at 10 µM;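 active means fluorescence ratio falls more than 5 SD below the full-stimulation control mean, in both duplicate runs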;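 further: integrated fluorescence ratio of peak minus minimum over baseline after agonist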
# TRPC6 act confirm – mouse TRPC6 activator confirmation; 11% of 2,800 active; AID 488961; HEK293-TRPC6 membrane potential dye fluorescence, FDSS; activation, % at 10 µM; shares compounds with TRPC6 inhibitor;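 active means ratio signal rise beyond 5 SD above unstimulated control wells' mean, seen in both duplicate runs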;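 further: plate controls were buffer EC0 wells for no effect and acetylcholine ECmax response for full effect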
# An asterisk follows results filed as active; i = inactive; . = not tested or not shown.
SMILES,TRPC6 inhibitor,TRPC4 act,TRPC4 inh,TRPC4 PAM,TRPC6 act,FID counter,TRPC6 inh conf,TRPC6 act confirm,others
O=C(COc1ccc2ccccc2c1CN1CCOCC1)N1CCc2ccccc21,-7.2*,i,i,i,i,15,88%*,i,TRPC4 sel inh 2=26%*;TRPC4 spec=i;HEK293 MPD ctr 2-1=i;HEK293 MPD ctr-1=1.3%*
O=C(CN1C(=O)c2ccc(Br)cc2C1=O)NCC1CCCO1 (configuration not stated),-8.9*,i,i,i,i,-5,82%*,.,HEK293 MPD ctr-2=i;HEK293 MPD ctr 2-2=i;TRPC4/MOR mod=i;TRPC4 ctr inh 2=i
CCCCNC(=O)c1cc2c(=O)n3cccc(C)c3nc2n(CCN2CCOCC2)c1=N,-6.6*,i,i,i,i,-6,i,i,TRPC4 sel inh 2=i;TRPC4 spec=i;HEK293 MPD ctr 2-1=-26%*;HEK293 MPD ctr-1=i
CCCCCOC(=O)c1ccc(NC(=O)c2ccco2)cc1,-13*,i,i,i,i,-3,i,i,TRPC4 sel inh 2=i;TRPC4 spec=i;HEK293 MPD ctr 2-1=i;HEK293 MPD ctr-1=i
Cc1sc(NC(=O)C2CCCCC2C(=O)O)c(C(N)=O)c1-c1ccccc1 (configuration not stated),i,i,i,i,i,-35,.,.,
O=C(COc1ccc(S(=O)(=O)NCc2ccccc2)cc1)NCc1cccnc1,i,i,i,i,i,-17,.,.,
O=C(NCCCN1CCOCC1)c1ccc2c(=O)n(-c3ccc(F)c(Cl)c3)c(=S)[nH]c2c1,i,i,i,i,i,12,.,.,
Cc1ccc2c(c1)NC(=O)C(CC(=O)Nc1ccc(CN3CCC(C)CC3)cc1)O2 (configuration not stated),-8.5*,i,i,i,i,19,79%*,i,TRPC4 sel inh 2=i;TRPC4 spec=i;HEK293 MPD ctr 2-1=-4.5%*;HEK293 MPD ctr-1=i
CC(C)c1ccc(NC(=O)CNCC(c2ccccc2)N(C)C)cc1 (configuration not stated),i,i,i,i,i,13,.,.,
CN(CCc1ccccn1)C(=O)Nc1ccc(C(C)(C)C)cc1,i,i,i,i,i,-20,.,.,
CCC(=O)N1CCCC(C(=O)c2ccc(-c3ccccc3)cc2)C1 (configuration not stated),i,i,i,i,i,-39,.,.,
CC1(c2ccc(Cl)cc2)NC(=O)N(CC(=O)N2CCN(S(=O)(=O)c3ccccc3)CC2)C1=O (configuration not stated),i,i,i,i,i,.,.,.,
COCCN(C(=O)Cn1nnc2ccccc21)C(C(=O)NC1CCCC1)c1ccc(OC)cc1OC (configuration not stated),i,i,i,i,20*,-32,.,311%*,HEK293 MPD ctr-2=600%*;HEK293 MPD ctr 2-2=194%*;TRPC4/MOR mod=118%*;TRPC4 ctr inh 2=i
CCOC(=O)C1(CCCc2ccccc2)CCN(Cc2nccn2CC)CC1,i,i,i,i,i,35,.,.,
Cc1cc2oc(=O)cc(CN3CCCCC3C)c2cc1C(C)C (configuration not stated),i,i,i,i,i,-19,.,.,
O=C(Cc1ccccc1)NCc1cccnc1,i,i,i,i,i,-1,.,.,
CCCCn1c(N)c(N(CCOC)C(=O)c2ccc(C)c(S(=O)(=O)N3CCCCC3)c2)c(=O)[nH]c1=O,-5.8*,i,i,i,i,.,i,i,HEK293 MPD ctr-2=i;HEK293 MPD ctr 2-2=i;TRPC4/MOR mod=i;TRPC4 ctr inh 2=i
CCOC(=O)Nc1ccc2c(c1)OCO2,-5.6*,i,i,i,i,0,i,i,HEK293 MPD ctr-2=i;HEK293 MPD ctr 2-2=i;TRPC4/MOR mod=i;TRPC4 ctr inh 2=i
C=CCn1c(SCC(=O)Nc2ccc(OC)cc2)nc2c([nH]c3ccccc32)c1=O,i,i,i,i,i,-7,.,.,
CCC(CC)NC(=O)c1cccc(Oc2ccccc2)c1,i,i,i,i,i,-12,.,.,
O=C(Nc1ccccc1NC(=O)c1c(F)cccc1F)c1c(F)cccc1F,-5.8*,i,i,i,i,-11,i,i,HEK293 MPD ctr-2=i;HEK293 MPD ctr 2-2=i;TRPC4/MOR mod=i;TRPC4 ctr inh 2=i
Fc1cccc(CNc2ncnc3cc(Cl)ccc23)c1F,i,i,i,i,i,-8,.,.,
CN(CC(=O)Nc1ccccc1C(F)(F)F)C(=O)C1=COCCO1,i,i,i,i,i,.,.,.,
Cc1c(C)n(Cc2ccccc2)c2ccc(C(=O)OCCN(C)C)cc12,-6*,i,i,i,i,29,56%*,i,HEK293 MPD ctr-2=i;HEK293 MPD ctr 2-2=i;TRPC4/MOR mod=i;TRPC4 ctr inh 2=72%*
Cc1csc(SCC(=O)Nc2cc(S(=O)(=O)N(C)C)ccc2C)n1,i,i,i,i,i,.,.,.,
CN1CCCC1CCNc1ccc2sc3ccccc3c(=O)c2c1 (configuration not stated),-6.3*,75*,i,i,30*,.,i,318%*,HEK293 MPD ctr-2=794%*;HEK293 MPD ctr 2-2=i;TRPC4/MOR mod=148%*;TRPC4 ctr inh 2=67%*
O=C(Cc1ccc([N+](=O)[O-])cc1)NCc1cccnc1,-5.2*,i,i,i,i,0,i,i,HEK293 MPD ctr-2=i;HEK293 MPD ctr 2-2=i;TRPC4/MOR mod=i;TRPC4 ctr inh 2=i
Cc1ccc(C(=O)Nc2ccc(N3CCN(C)CC3)cc2)cc1C,-6.1*,i,i,i,i,11,42%*,i,HEK293 MPD ctr-2=i;HEK293 MPD ctr 2-2=i;TRPC4/MOR mod=-15%*;TRPC4 ctr inh 2=44%*
N=c1c(-c2nc3ccccc3[nH]2)cc(C(=O)c2cccs2)nn1-c1ccc(Cl)cc1,-6.2*,i,i,i,i,-6,i,i,HEK293 MPD ctr-2=i;HEK293 MPD ctr 2-2=i;TRPC4/MOR mod=-19%*;TRPC4 ctr inh 2=56%*
